# Bioassay records deposited in PubChem by several laboratories.
# proKLK7 act – proKLK7 zymogen activators, primary screen, biochemical, fluorescence intensity. activation, % at 7 µM. actives 0.9% (n = 370,000). AID 652039, 2013. purified proKLK7, EDANS-DABCYL substrate fluorescence; 100% is mature enzyme control, 0% vehicle;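 active means activation above the mean of all tested compounds plus 3 SD, computed per campaign excluding outliers beyond control limits, cut at about 13% in these data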
# PLCb3 inh – human PLC-beta3 inhibitors, primary screen, biochemical, fluorescence | Purified PLC-beta3, fluorogenic substrate | actives 0.18% (n = 370,000) | AID 720704, 2013 | 1-phosphatidylinositol 4,5-bisphosphate phosphodiesterase beta-3 (Homo sapiens), Q01970 | inhibition, % at 12.2 µM; in the data active means inhibition above about 11%;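 further: 0% = median of compound wells on plate and 100% = full blocker control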
# Tn6 DDE FP – inhibitors of Tn6 peptide binding to fibrin DD(E), primary screen, biochemical, fluorescence polarization, human fibrin, Tn6 probe; actives 0.21% (n = 370,000); Fibrinogen beta chain (Homo sapiens), P02675; inhibition, % at 8.3 µM; Fibrin DD(E) TRITC-Tn6 fluorescence polarization displacement;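 active means inhibition above a per-campaign cutoff: mean of compounds within control limits plus 3 SD, cut at about 15% in these data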;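 further: 0% = median of all compound wells on the plate and 100% = blocking peptide control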
# PLCg1 inh – PLC-gamma1 enzyme inhibitors, primary screen, biochemical, fluorescence, purified enzyme. AID 720700, 2013. fluorogenic substrate. 1-phosphatidylinositol 4,5-bisphosphate phosphodiesterase gamma-1 (Homo sapiens), P19174. actives 0.84% (n = 370,000). inhibition, % at 12.2 µM; in the data active means inhibition above about 9.5%
# NRP1-CendR mod – modulators of CendR peptide binding to NRP-1, primary screen, biochemical, fluorescence polarization, uHTS; Neuropilin-1 (Homo sapiens), O14786; FAM-RPARPAR peptide binding to NRP-1; inhibition, % at 25 µM; actives 0.85% (n = 360,000);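 active means inhibition or corrected inhibition above about 18%, plus a signal ratio from 0.5 to 1.5, limit read from the data, passing the limit was not always enough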
# Tn7 DDE FP – inhibitors of Tn7 peptide binding to fibrin DD(E), primary screen, biochemical, fluorescence polarization, human fibrin, Tn7 probe; inhibition, % at 8.3 µM; Fibrinogen beta chain (Homo sapiens), P02675; FP displacement of FITC-Tn7 peptide from fibrin DD(E); 0% = median of compound wells per plate; actives 0.13% (n = 370,000); AID 720508, 2013;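 active means inhibition above the mean of compounds falling within the control limits plus 3 SD of them, cut at about 14% in these data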;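 further: 0% = plate median of compound wells and 100% = 10 µM Aha-Tn7 peptide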
#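 Assay system: human fibrin DD(E) protein / Input: 2 µM fibrin DD(E) / Benchmarks: high control of 10 µM Aha-Tn7 peptide / Measured by: fluorescence polarization of the labelled Tn7 tracer / Medium: Tris buffer with calcium and detergent, pH 7.8 / Timing: 10 min compound pre-incubation, 3 h probe incubation at room temperature / Repeats: one replicate per compound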
# Active calls of the source: *; i = inactive; . = no result shown. Compounds with a hit are over-represented: about 3% of the library has one in this group of screens.
SMILES,proKLK7 act,PLCb3 inh,Tn6 DDE FP,PLCg1 inh,NRP1-CendR mod,Tn7 DDE FP
O=C(O)COc1cccc2nsnc12,0,-234,-4,-180,8,-3
O=C(c1ccc(-c2ccccc2Cl)s1)N1CCOCC1,0,-2,-1,2,35*,4
CSc1ccc(NC(=O)C2(C)CCN2C(=O)c2ccccc2CCc2ccccc2)cc1 (stereo unspecified),0,2,-5,0,42*,-1
Cc1cc(N2CCN(CCO)CC2)n2nc(C)nc2n1,0,-7,-3,-4,.,-2
O=S1(=O)c2ccc(N3CCN(Cc4ccccc4F)CC3)cc2Oc2ccccc2CN1Cc1cn(Cc2ccccc2C(F)(F)F)nn1,0,-2,0,-3,.,0
CCOc1ccc(CCN2C(=S)N([C@@H](Cc3ccc(O)cc3)CN3CCC[C@@H]3CN3C(=S)NC[C@@H]3CC(C)C)C[C@@H]2Cc2ccccc2)cc1,0,-3,-8,0,12,0
c1csc(-c2nc3c4ccccc4c4ccccc4c3[nH]2)c1,18*,-197,-33,-154,-7,-3
CN(C(=O)COC(=O)Cc1c(Cl)cccc1Cl)C1CCS(=O)(=O)C1 (stereo unspecified),-1,-6,2,0,26*,2
Cc1sc2ncn(CC(=O)N3CCN(c4ccccn4)CC3)c(=O)c2c1S(=O)(=O)N1CCCCC1,0,-7,4,0,31*,1
COc1c(C)cc(C(=O)C2CCCN(C(=O)c3cc(C)n(C)n3)C2)cc1C (stereo unspecified),0,-11,6,-2,1,-1
CC(C)NC(=O)Nc1ccc2c(c1)C(=O)N([C@H](C)CO)C[C@H](C)[C@@H](CN(C)S(=O)(=O)c1cccs1)O2,-1,-301,1,2,25*,2
Cc1[nH]c2ccccc2c1C(=O)C(=O)N1CCN(c2cccc(Cl)c2)CC1,0,-1,-6,13*,7,3
Cc1ccc(C)c2nc3sc(C(=O)N4CCOCC4)c(N)c3cc12,3,-301,0,-256,-24,-5
CC(C)C[C@H](NC(=O)c1nc[nH]c1C(=O)N[C@@H](CCCCN)C(=O)OC(C)(C)C)C(=O)OC(C)(C)C,.,.,.,.,-4,.
Cc1cccc(-c2noc(CSc3ccccc3)n2)c1,0,2,-6,6,31*,1
Fc1cccc(CNC(=S)OC2CCC23CCC(c2ccccc2)CC3)c1 (stereo unspecified),-1,0,6,-2,.,2
C[C@H]1[C@@H](N(C)CC2CCCCC2)CC[C@@]23CCCN2C(=O)CCC[C@@H]13,.,0,1,-2,.,-1
CCCCNC(=O)C[C@H]1C[C@@]2(C(=O)OC)C(=C[C@H](C(C)C)O[C@@H]2C2CC2)N(CCc2ccc(OC)c(OC)c2)C1=O,0,-1,8,-13,.,-5
COCC1CN(CCc2ccc(F)cc2)S(=O)(=O)c2c(OCCN3C(=O)[C@@H]4[C@H](C3=O)[C@@H]3C=C[C@H]4C3)cccc2O1 (stereo partly specified),1,1,3,2,.,3
O=Cc1ccc2noc(-c3ccc(F)cc3)c2c1,-4,-83,-2,-65,24*,2
Cc1csc(N=Nc2ccc(N(C)C)cc2)[n+]1[O-],0,10,2,11*,0,2
CN1CCN(S(=O)(=O)c2ccc(N3CCc4ccccc4C3)nc2)CC1,0,-1,7,-1,21*,-1
O=C(Nc1ccc(Br)cc1)c1cccc(N2C(=O)C3C4C=CC(C4)C3C2=O)c1 (stereo unspecified),0,-12,-9,14*,14,-6
COc1cc(Cn2c3ccc(NC(=O)CCc4ccccc4)cc3c(=O)n2C)ccc1F,10,-254,1,-200,-48,1
CNc1ccc2ncc(-c3ccc(OC)c(OC)c3)n2n1,45*,i,3,i,10,-1
SMILES,proKLK7 act,PLCb3 inh,Tn6 DDE FP,PLCg1 inh,NRP1-CendR mod,Tn7 DDE FP
COC(=O)c1cnc(Oc2ccc(NC(=O)NC(=O)c3ccccc3Cl)cc2)cc1C(F)(F)F,0,-2,5,6,29*,3
COc1ccc(Nc2cc(C)nc3ccc(OC)cc23)cc1,0,-2,6,0,29*,10
O=C(c1ccc(=O)[nH]c1)N1CCN(S(=O)(=O)c2ccccc2)CC1,0,-7,4,5,9,5
Nc1nc2c(-c3ccc(Br)cc3)nnn2c2ccccc12,-1,-128,1,-78,-2,5
COCCCNC(=O)c1cc2c(=O)n3cccc(C)c3nc2n(C(C)C)c1=N,4,-27,-6,-17,6,-1
Cc1ccc(-c2ccc(SCC(=O)NC3CCCCC3)nn2)cc1,1,-4,1,-3,-4,1
COC(=O)CCC(=O)OC1(C)C(=O)C=C2C=C3CCCN3C=C2C1=O (stereo unspecified),0,-8,15,-5,41*,0
O=C(CCl)N1c2ccccc2Oc2ccc3ccccc3c21,1,-219,39*,-155,144,16*
CCCCNc1cccc2c1S(=O)(=O)N[C@@H](CC(C)C)CO2,0,2,-10,4,.,3
COc1ccc(S(=O)(=O)N(C)CC(=O)N2CCCCC2)cc1Cl,1,2,9,5,27*,4
COc1ccc(-c2nnc(SCC(=O)Nc3ccc(Oc4ccccc4)cc3)n2Cc2ccco2)cc1,0,-11,-1,-3,.,-5
COc1ccc(C(=O)Nc2ncc3c(n2)CC(c2ccco2)CC3=O)cc1 (stereo unspecified),0,-3,10,-2,36*,-4
CC1(C(=O)NCc2ccccc2)CCC(=O)N1CCc1c[nH]c2ccccc12 (stereo unspecified),1,-1,-5,0,24*,0
Cc1ccc(-c2nnc(Nc3ccc4c(c3)OCO4)c3ccccc23)cc1S(=O)(=O)NC(C)C,1,-4,-2,-5,28*,-10
COc1ccc(N2C(=O)C3C4C=CC(c5ccccc5)(C3C2=O)C2C(=O)N(c3ccc(OC)cc3)C(=O)C42)cc1 (stereo unspecified),1,0,4,-2,0,1
OCCN1CCN(CCCN2c3ccccc3CCc3ccccc32)CC1,0,6,-9,13*,-4,7
COc1ccccc1N(CC(=O)NCCSCc1ccccc1)S(=O)(=O)c1ccc(C)cc1,0,-7,-3,0,19*,0
